# According to the RNAGym collection of RNA variant scans (doi:10.1126/science.aae0568):
# This sample holds only a part of the variants without activity.
# B1: tRNA (parent)
# chain: GUUCCGUUGGCGUAAUGGUAACGCGUCUCCCUCCUAAGGAGAAGACUGCGGGUUCGAGUCCCGUACGGAACG
# Variants of: B1
# Assay: yeast fitness relative to wild type (ratio to wild type); higher = fitter; tRNA-Arg(CCU), competitive growth, 37 C, YPD
# Method in brief: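 Gene amplicons from the start population and from each of six end populations were read by 100-nucleotide paired-end sequencing. Those end populations came from pooled Saccharomyces cerevisiae strains carrying tRNA-Arg(CCU) gene variants at the native locus, competed in YPD at 37°C for 24 hours. Fitness relative to wild type was worked out from changes in genotype frequencies. Genotypes needed ≥ 100 starting reads, and estimates < 0.5 were set to 0.5.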
row,Variant,yeast fitness
1,U13C A40G C62G,≤ 0.5
2,U13A U16A C49A C61U C62G,≤ 0.5
3,U13A G48C,1.1
4,U13A U19A C34U A42C A43U,≤ 0.5
5,U13C A37G C60A A65U,≤ 0.5
6,U13C C22U G39C,0.512
7,U13A G25C A45G A57G,≤ 0.5
8,U13C A42C,0.932
9,U13C A42U,0.923
10,U13A G67U,0.727
11,U13A G67A,0.9
12,U13C A36U C62G A65G,0.671
13,U13C C31U C62A G63A,≤ 0.5
14,U13C C46G C62G,≤ 0.5
15,U13C C24G G38C,0.592
16,U13C C55A A69U,0.624
17,U13C G48C G50A,≤ 0.5
18,U13C A15U U16A U19A C34U G67A G68C,≤ 0.5
19,U13C G38C A43C G51C G56C A69G,≤ 0.5
20,U13C C22U G38C A70U,≤ 0.5
21,U13C A43U A70C,0.679

row,Variant,yeast fitness
1,U13A G38C A69C,0.524
2,U13A G41A G48A U53C,≤ 0.5
3,U13C A14C U64C A65C,≤ 0.5
4,U13C A20C A43G,0.684
5,U13C C22G G38C A45U C49G,≤ 0.5
6,U13C U19C A36U A42G G52A C60A C62A,≤ 0.5
7,U13C A40C C66A,0.567
8,U13C C60A A70G,0.588
9,U13C A14U A36U G38A A43U G67A,≤ 0.5
10,U13C U16A G17C C34U,≤ 0.5
11,U13A G17A,0.764
12,U13C G23C C49U,≤ 0.5
13,U13C G25A C31U,0.749
14,U13C C27U C55A A69U,≤ 0.5
15,U13C A65U,1.02
16,U13C A65C,0.873
17,U13A G38C,0.619
18,U13C A15G C22G,0.571
19,U13A G23C U32G C49U A69U,≤ 0.5
20,U13C A43U C60G,0.546
21,U13C C66G,0.742

row,Variant,yeast fitness
1,U13C C66A,0.556
2,U13C U19A G51C C55U U64G,0.633
3,U13A U28A C30G C46U G56C C61G,≤ 0.5
4,U13C C22U C27U A37C A57G,≤ 0.5
5,U13C A36C G67U,0.637
6,U13C G50C C66U,≤ 0.5
7,U13C C49U,1.01
8,U13C C49G,0.896
9,U13A U28C G41A G44A,≤ 0.5
10,U13C C22U C27U A37C,0.563
11,U13C A37C,0.713
12,U13C A37G,0.694
13,U13C C60A,0.685
14,U13C C60U,0.725
15,U13C A15U U16A U19A,≤ 0.5
16,U13A U32C U54G C62U,≤ 0.5
17,U13C C61A G67A,≤ 0.5
18,U13C A43G A45U,0.587
19,U13C G23C A70G,0.585
20,U13C A36G A40C,0.61
21,U13C A21G A42U A57U C62U,≤ 0.5

row,Variant,yeast fitness
1,U13C A43U A69C,0.766
2,U13C A42G G56U,≤ 0.5
3,U13C G44C,0.913
4,U13C G44A,0.827
5,U13A G18C A36G G41C A65C,0.544
6,U13C C49G C62U,0.533
7,U13C U19A A21U C24A U54C U59C A69G,≤ 0.5
8,U13C G63A,0.937
9,U13A U32C A69U,0.995
10,U13C G18A A69C,0.719
11,U13A U32A C62U G63A,≤ 0.5
12,U13C C29A C33G U35C G51A,0.503
13,U13A G23A G67C,0.535
14,U13C C49G G50C A65U,≤ 0.5
15,U13C C29G A45U C62U,≤ 0.5
16,U13A G23C C27G,0.504
17,U13C A14U G41C,0.603
18,U13C A20G U54C,≤ 0.5
19,U13A G23C C61A C62A,0.726
20,U13C G48C,0.906
